Source: article PMC4128068 (British Journal of Pharmacology, 2014)

What was measured:
[1] = test system: kidney PCT cells (CFTR-expressing); experiment: LIVE/DEAD cell viability/cytotoxicity assay; assay type: cell-based, mouse; conditions: 24 h
How it was run: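 Confluent mouse kidney PCT monolayers in 1% serum were exposed to the test compound (0.5–50 µM) for 24 h. Live cells were stained with calcein-AM (green) and dead cells with […] (red). Green and red pixels were quantified on three micrographs per well. Values were normalised to 100% live cells in controls, as means ±SEM of 3–6 experiments.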

[2] = target: T1, volume-sensitive outwardly rectifying Cl− conductance (VSORC) (Mus musculus, UniProt Q80WG5); assay type: cell-based; conditions: CFTR-expressing cells
T1 sequence (Q80WG5 1-810): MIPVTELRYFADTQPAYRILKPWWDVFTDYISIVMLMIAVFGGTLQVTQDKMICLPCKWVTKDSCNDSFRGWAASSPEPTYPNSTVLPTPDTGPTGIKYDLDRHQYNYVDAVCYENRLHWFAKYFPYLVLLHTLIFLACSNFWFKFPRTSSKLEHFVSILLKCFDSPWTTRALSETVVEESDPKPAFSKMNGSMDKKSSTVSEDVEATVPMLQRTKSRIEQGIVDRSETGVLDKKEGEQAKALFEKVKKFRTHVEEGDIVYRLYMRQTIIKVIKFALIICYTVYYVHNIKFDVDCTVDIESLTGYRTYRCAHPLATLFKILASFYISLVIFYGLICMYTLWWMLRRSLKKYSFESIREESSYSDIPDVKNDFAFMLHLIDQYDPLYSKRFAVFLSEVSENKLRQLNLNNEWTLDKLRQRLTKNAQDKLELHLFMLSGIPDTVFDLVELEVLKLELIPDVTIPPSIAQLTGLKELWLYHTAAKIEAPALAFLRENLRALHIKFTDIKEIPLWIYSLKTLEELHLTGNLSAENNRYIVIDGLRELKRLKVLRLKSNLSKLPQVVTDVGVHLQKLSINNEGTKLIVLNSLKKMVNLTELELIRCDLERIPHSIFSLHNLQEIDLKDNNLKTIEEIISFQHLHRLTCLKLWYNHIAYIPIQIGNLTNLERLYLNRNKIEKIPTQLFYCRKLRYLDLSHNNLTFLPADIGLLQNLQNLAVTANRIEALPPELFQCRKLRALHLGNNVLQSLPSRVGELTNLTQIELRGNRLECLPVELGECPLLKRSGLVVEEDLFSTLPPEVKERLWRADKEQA
How it was run: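 Ruptured whole-cell patch clamp on kidney cells. Pipette: 140 mM NMDGCl, 10 HEPES pH 7.4, 5 EGTA, 5 MgATP. VSORC was activated by switching from a mannitol-containing NMDGCl bath (320–330 mOsm) to a mannitol-free one (285–290 mOsm). Test compound (0.5–10 µM) was perfused after 3–4 min. Cells were held at −40 mV with 400 ms steps from −100 to +100 mV. Slopes (−100 to −60 and +60 to +100 mV) were normalised to the hypotonic maximum; 5–6 cells.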

[3] = test system: shark 'CFTR-like' protein; conditions: 25 µM; oocyte expression system; ref Stahl et al., 2012; cited from earlier work
[4] = target: CFTR-like Cl− conductance (Mus musculus, UniProt P26361); assay type: cell-based
CFTR-like Cl− conductance, sequence (P26361 whole entry, the tested form may be a part): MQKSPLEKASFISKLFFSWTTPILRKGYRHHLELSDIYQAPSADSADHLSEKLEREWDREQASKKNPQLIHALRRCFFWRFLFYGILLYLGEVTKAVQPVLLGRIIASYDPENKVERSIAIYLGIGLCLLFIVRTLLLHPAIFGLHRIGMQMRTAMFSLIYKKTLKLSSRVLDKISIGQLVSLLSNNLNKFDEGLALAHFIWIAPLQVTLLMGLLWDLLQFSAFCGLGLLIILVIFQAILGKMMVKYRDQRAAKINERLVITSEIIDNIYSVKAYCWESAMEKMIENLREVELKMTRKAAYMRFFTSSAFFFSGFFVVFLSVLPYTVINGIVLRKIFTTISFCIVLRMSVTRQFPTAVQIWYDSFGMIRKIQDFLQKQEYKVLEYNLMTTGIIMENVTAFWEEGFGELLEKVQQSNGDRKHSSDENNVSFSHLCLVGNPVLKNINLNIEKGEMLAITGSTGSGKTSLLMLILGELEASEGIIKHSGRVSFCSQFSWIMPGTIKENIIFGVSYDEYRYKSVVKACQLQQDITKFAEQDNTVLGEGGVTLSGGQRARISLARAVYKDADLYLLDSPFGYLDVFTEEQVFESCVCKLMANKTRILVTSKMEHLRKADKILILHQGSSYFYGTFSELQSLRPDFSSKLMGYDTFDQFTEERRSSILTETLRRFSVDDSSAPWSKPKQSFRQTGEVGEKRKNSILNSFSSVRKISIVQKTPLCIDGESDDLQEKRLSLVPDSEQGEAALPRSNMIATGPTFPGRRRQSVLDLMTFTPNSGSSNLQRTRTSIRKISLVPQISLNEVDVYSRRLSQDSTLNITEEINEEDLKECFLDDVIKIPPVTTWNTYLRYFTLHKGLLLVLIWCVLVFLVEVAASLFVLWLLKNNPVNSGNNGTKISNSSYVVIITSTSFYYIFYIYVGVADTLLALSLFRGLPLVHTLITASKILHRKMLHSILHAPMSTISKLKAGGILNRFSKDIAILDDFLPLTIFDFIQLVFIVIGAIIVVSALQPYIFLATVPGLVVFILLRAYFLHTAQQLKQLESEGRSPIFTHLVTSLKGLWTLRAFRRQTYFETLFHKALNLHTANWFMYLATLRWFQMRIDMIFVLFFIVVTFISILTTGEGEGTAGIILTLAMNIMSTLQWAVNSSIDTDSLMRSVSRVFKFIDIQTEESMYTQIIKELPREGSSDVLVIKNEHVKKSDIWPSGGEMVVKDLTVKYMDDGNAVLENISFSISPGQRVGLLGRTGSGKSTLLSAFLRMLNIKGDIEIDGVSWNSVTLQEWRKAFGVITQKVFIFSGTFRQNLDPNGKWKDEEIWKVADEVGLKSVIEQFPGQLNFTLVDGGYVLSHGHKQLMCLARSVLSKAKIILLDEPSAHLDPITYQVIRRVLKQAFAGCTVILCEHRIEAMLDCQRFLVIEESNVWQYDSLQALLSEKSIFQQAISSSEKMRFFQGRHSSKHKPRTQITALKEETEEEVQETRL
How it was run: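 Ruptured whole-cell patch clamp on cultured kidney DCT cells. CFTR current activated with forskolin (1–10 µM); once fully developed (3–4 min), test compound was perfused at rising concentrations (0.5, 1, 5, 10 µM). Holding potential −40 mV; eleven 400-ms steps from −100 to +100 mV in +20 mV increments. Current read 350 ms after pulse onset; mean ±SEM of six to eight cells.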

[5] = test system: Ca2+-dependent Cl− conductance (CaCC); experiment: whole-cell patch-clamp, ionomycin-activated CaCC in CFTR-expressing kidney cells; assay type: cell-based, mouse
How it was run: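 Ruptured whole-cell patch clamp on kidney cells, with the NMDGCl pipette solution (5 EGTA, 5 MgATP, pH 7.4). CaCC was activated with 2 µM ionomycin, and test compound (1, 5, 10 µM) was perfused once current peaked. Cells were held at −40 mV with 400 ms steps from −100 to +120 mV. Slopes (+60 to +120 mV) were normalised to the uninhibited maximum; 5–6 cells. IC50 came from Hill fits.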

[6] = test system: kidney PCT cells (CFTR-expressing); experiment: MTT assay on CFTR-expressing cells; assay type: cell-based, mouse; conditions: 24 h
[7] = test system: human CFTR; conditions: 20 µM; oocyte expression system; ref Stahl et al., 2012; cited from earlier work
[8] = test system: PS120 cells; experiment: MTT assay on non–CFTR-expressing cells; assay type: cell-based, hamster; conditions: 24 h
How it was run: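 PS120 cells in 1% serum were exposed to increasing test compound concentrations for 24 h. They were then incubated 1 h with 0.5 mg mL−1 MTT in phenol red-free DMEM:F12 with 5% serum at 37°C. Cells were lysed in 10% SDS/0.01 N HCl overnight and OD read at 562 nm. Values were normalised to vehicle, means (SEM) of eight experiments.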

O=C(O)c1ccc(C=C2SC(=S)N(c3cccc(C(F)(F)F)c3)C2=O)cc1 [CFTRinh-172, 3-[(3-trifluoromethyl)phenyl]-5-[(4-carboxyphenyl)methylene]-2-thioxo-4-thiazolidinone]
effect on cell viability (live/dead labelling) ([1]; 50 µM): induced cell death | effect on cell viability (live/dead labelling) ([1]; 1 to 20 µM): no significant effect on cell viability | inhibition of VSORC ([2]; 10 µM, negative and positive potentials): ~50% | IC50 ([2]; read-out: IC50 towards VSORC-mediated Cl− currents, either at negative or positive potentials): 12 µM | effect on VSORC conductance ([2]; up to 1 µM): did not affect | inhibition of shark 'CFTR-like' protein [3]: 10% | inhibition of the CFTR conductance ([4]; 5 µM): full inhibition | concentration of maximal inhibition of the CFTR-like current ([4]; forskolin-activated, tested 0.5, 1, 5, 10 µM): 5 µM | inhibition of the CaCC ([5]; 5 µM): no noticeable inhibition | effect on the CaCC ([5]; up to 10 µM, ionomycin 2 µM): did not affect | effect on cell viability (MTT) ([6]; 20 µM and even 10 µM): marked effect | effect on cell viability (MTT) ([6]; 50 µM): dramatic decrease of the cell viability | inhibition of human CFTR [7]: ~50% | concentration decreasing cell viability (MTT) [8]: 5 µM

O=C(O)c1cc([N+](=O)[O-])ccc1NCCCc1ccccc1 [NPPB, 5-nitro-2-(3-phenylpropylamino)-benzoic acid]
inhibition of the remaining fraction of the VSORC current ([2]; 100 µM, after CFTRinh-172): completely inhibited
